# Assay outcomes as filed in PubChem.
# A selection: hits, their analogues and other compounds. The true share with any hit is near 4.1%.
# KCNK3 block = human KCNK3 channel inhibition, primary screen; 0.84% of 340,000 active; B-score at 10 µM; CHO-KCNK3 thallium flux, FluxOR fluorescence; active compounds read low;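 active means B-score under library mean minus 4 SD, starting fluorescence ratio at most library mean plus 5 SD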;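 further: more negative B-score means stronger inhibition of thallium flux through KCNK3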
# KCNQ1 inh = blocks the human KCNQ1 potassium channel | CHO-K1 KCNQ1, FluxOR thallium flux fluorescence; active compounds read high | B-score at 10 µM | 1.3% of 310,000 active | AID 2642;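 active means compounds whose thallium flux B-score, printed positive for inhibition, exceeds three library SD while starting fluorescence stays within three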;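 further: channel opened by potassium depolarization with thallium stimulus after 20 min compound exposure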
# hERG protect = shields human hERG channel from block by proarrhythmic agents; Q12809; CHO-hERG, FluxOR thallium flux, dofetilide IC70 present; activation (rescue from dofetilide block), less the hit threshold, % at 10 µM; 0.51% of 310,000 active; AID 1511;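 active means activation above the mean of controls blocked by dofetilide plus 5 SD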;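 further: thallium influx through hERG after potassium depolarization seen as dye fluorescence rise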
# Target sequence (Q12809 whole entry, looked up): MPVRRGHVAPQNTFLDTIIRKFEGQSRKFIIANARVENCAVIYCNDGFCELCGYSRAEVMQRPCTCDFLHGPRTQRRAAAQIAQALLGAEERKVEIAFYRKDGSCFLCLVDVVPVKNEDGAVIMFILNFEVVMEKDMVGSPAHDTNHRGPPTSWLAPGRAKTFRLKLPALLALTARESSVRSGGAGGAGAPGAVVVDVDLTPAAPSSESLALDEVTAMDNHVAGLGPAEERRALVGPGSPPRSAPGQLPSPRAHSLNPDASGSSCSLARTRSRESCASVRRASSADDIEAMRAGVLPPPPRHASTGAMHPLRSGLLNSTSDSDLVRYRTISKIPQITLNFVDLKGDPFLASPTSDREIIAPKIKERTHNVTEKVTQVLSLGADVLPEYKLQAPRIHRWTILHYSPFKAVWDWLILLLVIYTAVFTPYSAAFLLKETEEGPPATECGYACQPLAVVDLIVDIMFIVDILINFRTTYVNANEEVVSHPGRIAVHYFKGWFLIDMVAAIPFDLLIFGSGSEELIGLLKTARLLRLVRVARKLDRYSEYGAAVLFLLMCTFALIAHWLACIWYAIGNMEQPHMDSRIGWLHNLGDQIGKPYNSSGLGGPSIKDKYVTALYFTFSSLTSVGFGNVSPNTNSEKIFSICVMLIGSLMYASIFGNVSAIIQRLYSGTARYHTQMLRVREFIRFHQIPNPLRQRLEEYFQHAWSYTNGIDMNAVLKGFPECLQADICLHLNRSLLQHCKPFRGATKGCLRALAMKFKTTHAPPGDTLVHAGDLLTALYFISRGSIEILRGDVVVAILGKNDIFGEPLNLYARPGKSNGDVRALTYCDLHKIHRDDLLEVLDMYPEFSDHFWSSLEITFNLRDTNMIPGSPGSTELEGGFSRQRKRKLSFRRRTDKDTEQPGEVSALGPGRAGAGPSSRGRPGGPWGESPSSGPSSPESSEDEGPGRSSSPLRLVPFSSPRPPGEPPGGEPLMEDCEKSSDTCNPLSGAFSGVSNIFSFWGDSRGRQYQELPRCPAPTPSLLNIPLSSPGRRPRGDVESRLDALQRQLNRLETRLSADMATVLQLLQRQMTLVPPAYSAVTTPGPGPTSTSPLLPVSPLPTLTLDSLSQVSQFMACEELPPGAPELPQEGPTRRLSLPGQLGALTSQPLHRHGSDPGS
# KCNQ1 act = potentiators or activators of human KCNQ1 potassium channel. P51787. CHO-K1 KCNQ1, thallium flux FluxOR fluorescence; active compounds read high. B-score at 10 µM. 0.35% of 310,000 active;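 active means fluorescence ratio B-score, a plate-corrected score, at least three library SD, with initial intensity B-score within 5 SD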
#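 System: Stable KCNQ1 CHO-K1 line | Incubation: 90 min dye loading and 20 min compound exposure, both at room temperature | Measure: Ratio B score | Medium: Assay buffer for compound exposure, DMSO matched across wells | Compound dosing: Single-concentration screen | Probe or stimulus: K+/Tl+ depolarizing stimulus | Measured by: Kinetic FluxOR fluorescence, 10 s baseline plus 110 s post-stimulus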
# KCC2 mod = modulators of human KCC2 chloride dependent transport; Q9H2X9; KCC2 cells, thallium flux FluoZin-2 fluorescence; B-score of Tl+ flux slope (higher = more flux/activation; lower = inhibition) at 10 µM; 2.2% of 190,000 active;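 active means thallium flux slope and its plate-corrected score both differing from the plate sample mean at a set confidence after two filtering rounds, in either direction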;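 further: slope of fluorescence scaled to starting intensity during 10 to 20 s after thallium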
# KCNK9 inh = inhibitors of human KCNK9 two-pore domain potassium channel; Q9NPC2; HEK293 KCNK9, FluxOR thallium flux fluorescence; active compounds read low; B-score at 10 µM; 1.2% of 310,000 active;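 active means ratio B-score over 3 SD below the library mean, with starting fluorescence within 5 SD of its mean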;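 further: negative B-score means less thallium flux so channel inhibition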
# A number is an active result; – = inactive; · = no result shown.
SMILES,KCNK3 block,KCNQ1 inh,hERG protect,KCNQ1 act,KCC2 mod,KCNK9 inh
O=C(COC(=O)/C=C/c1ccc(Cl)cc1)Nc1ccccc1-c1ccccc1,–,–,–,–,–,–
COc1ccc(C(=O)NNC(=S)NC(=O)c2ccco2)cc1,–,–,–,–,10,–
Cc1ccc2nsnc2c1NC(=S)NC(=O)c1ccco1,–,–,–,–,9.3,–
O=C(c1cc(-c2ccccc2)nc2ccccc12)N1CCCC1,–,–,–,–,·,–
CCC(C)(C)n1nnnc1C(C(C)C)N(Cc1cccnc1)Cc1ccco1 (centres undefined),–,–,–,–,–,–
Cc1c(C(=O)NC(=S)Nc2ccccc2N2CCCC2)cccc1[N+](=O)[O-],–,–,–,–,13,–
COc1ccc2[nH]c(=O)c(CN(Cc3ccco3)C(c3nnnn3Cc3ccccc3)C(C)C)cc2c1 (centres undefined),–,7,–,–,–,–
Cc1ccc(SC/C(O)=C(\C#N)c2nc3ccccc3n2C)cc1,–,–,–,–,–,–
CN(C)c1cccc(C(=O)OCC(=O)Nc2ccccc2Sc2ccccc2)c1,–,6,–,–,–,–
COCCOc1cc(NC(=O)c2cccc(OC)c2)c(Cl)cc1Cl,–,–,–,–,–,–
CCC(NC(=O)c1[nH]c(C)c(C(C)=O)c1C)c1ccc(Br)cc1 (centres undefined),–,6,–,–,·,–
COCc1ccc(C(=O)N2CCCC(C(=O)c3cccc(C(F)(F)F)c3)C2)o1 (centres undefined),–,–,–,–,–,–
O=C(COC(=O)C12CC3CC(CC(Cl)(C3)C1)C2)Nc1ccc2[nH]c(=O)[nH]c2c1,–,·,·,·,·,·
S=C(c1ccccc1)N1CCN(c2ccccc2)CC1,–,·,·,·,·,·
CCc1nc(Nc2ccc3c(c2)OCCO3)c2oc3ccccc3c2n1,–,–,–,–,–,-7.6
COc1ccc(CN2CCNC(=O)C2CC(=O)NC2CCCC2)c(C)c1C (centres undefined),–,–,–,–,·,–
COc1ccc(CC(=O)Nc2ccc(/C(C)=N/NC(=O)c3ccc(OC)cc3OC)cc2)cc1,–,–,–,–,·,–
CC(=O)Nc1ccc(C(=O)OCC(=O)Nc2ccccc2Sc2ccccc2)cc1,–,–,–,–,–,-7.2
CC(=O)Nc1ccc(NC(=O)CSc2ccc(-c3ccco3)nn2)cc1,–,–,–,–,–,–
Cn1c(SCc2ccccc2F)nc2ccccc2c1=O,–,–,–,–,·,–
O=c1c2c3nc4ccccc4nc3n(Cc3ccccc3)c2ncn1Cc1ccco1,–,·,·,·,–,·
CC(=O)Nc1ccc(S(=O)(=O)n2nc(C)cc2C)cc1,–,–,–,–,–,–
Cc1c(-c2nc(-c3ccncc3)no2)cccc1[N+](=O)[O-],–,–,–,11,–,–
COc1ccc(/C=C2\N=C(SC)NC2=O)cc1,–,–,–,–,16,–
COCC(=O)N1CCCC(C(=O)c2ccc3c4c(cccc24)CC3)C1 (centres undefined),–,–,–,–,–,–
SMILES,KCNK3 block,KCNQ1 inh,hERG protect,KCNQ1 act,KCC2 mod,KCNK9 inh
Brc1ccc2c(c1)OCCOCCOc1cc(Br)ccc1OCCOCCOCCO2,–,6,–,–,·,-7.7
CC1CCN(c2nc(Cl)nc(Nc3ccc([N+](=O)[O-])cc3)n2)CC1,–,8,–,–,–,–
CCOc1ccccc1C(=O)NC(C)CCc1ccccc1 (centres undefined),–,–,–,–,·,–
CN(Cc1ccccc1F)C(=O)c1ccc2c(=O)n3c(nc2c1)CCC3,–,–,–,–,·,–
CCOc1ccc(C(=O)Nc2cc(C)on2)cc1OCC,–,–,4.9,–,–,–
O=C(CSc1nc(C(F)(F)F)cc(=O)[nH]1)N1CCC(Cc2ccccc2)CC1,–,6,–,–,·,–
